# Results: ChEMBL document CHEMBL2407075, “Sulphonamido-quinoxalines: search for anticancer agent” (Eur J Med Chem, 2013)
# Columns and labels:
# Format in all cases: functional
# [1] = tested on: MDA-MB-231; assay: Growth inhibition of human MDA-MB-231 cells at 10 uM after 48 hrs by sulforhodamine B assay; conditions: MDA-MB-231, 48 h, read-out: GI
# In short: (§1)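 Single-dose screen at 10 µM across the NCI 60 panel. Cells in RPMI 1640 with 5% FBS and 2 mM L-glutamine, plated at 5000–40,000/well and preincubated 24 h at 37 °C, 5% CO2. Drug in DMSO, 48 h exposure. Fixed with TCA, stained with SRB, A515 read. Percent growth is taken relative to untreated control, and inhibition is 100 minus growth.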
# [2] = tested on: 786-0; assay: Growth inhibition of human 786-0 cells at 10 uM after 48 hrs by sulforhodamine B assay; conditions: 786-0, 48 h, read-out: GI
# In short: (§2)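 Single-dose NCI-60 prescreen at 10 µM for 48 h at 37 °C and 5% CO2, using cells grown in RPMI 1640 with 5% FBS and 2 mM glutamine. Protein was measured by SRB after TCA fixation: 10% final for adherent lines, 16% for suspension lines. Absorbance was read at 515 nm. Percent growth inhibition was obtained by subtracting percent growth from 100.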
# [3] = Growth inhibition of human Hs 578T cells at 10 uM after 48 hrs by sulforhodamine B assay; conditions: read-out: GI
# In short: (§3)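 NCI-60 one-dose primary screen at a single 10 µM concentration. Cells in RPMI 1640 with 5% FBS, preincubated 24 h at 37 °C, 5% CO2. Drug exposure 48 h, then TCA fixation, SRB staining and absorbance at 515 nm. Percent growth calculated against time-zero and untreated control wells, then converted to percent growth inhibition.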
# [4] = tested on: MOLT-4; assay: Growth inhibition of human MOLT4 cells at 10 uM after 48 hrs by sulforhodamine B assay; conditions: MOLT-4, 48 h, read-out: GI; in short: as §1
# [5] = tested on: SK-OV-3; assay: Growth inhibition of human SKOV3 cells at 10 uM after 48 hrs by sulforhodamine B assay; conditions: SK-OV-3, 48 h, read-out: GI; in short: as §1
# [6] = Growth inhibition of human NCI-ADR-RES cells at 10 uM after 48 hrs by sulforhodamine B assay; conditions: read-out: GI; in short: as §1
# [7] = tested on: TK-10; assay: Growth inhibition of human TK10 cells at 10 uM after 48 hrs by sulforhodamine B assay; conditions: TK-10, 48 h, read-out: GI; in short: as §1
# [8] = tested on: SF-539; assay: Growth inhibition of human SF539 cells at 10 uM after 48 hrs by sulforhodamine B assay; conditions: SF-539, 48 h, read-out: GI; in short: as §1
# [9] = tested on: UACC-257; assay: Growth inhibition of human UACC257 cells at 10 uM after 48 hrs by sulforhodamine B assay; conditions: UACC-257, 48 h, read-out: GI; in short: as §1
# [10] = tested on: MCF7; assay: Growth inhibition of human MCF7 cells at 10 uM after 48 hrs by sulforhodamine B assay; conditions: MCF7, 48 h, read-out: GI; in short: as §1
# [11] = tested on: SNB-75; assay: Growth inhibition of human SNB75 cells at 10 uM after 48 hrs by sulforhodamine B assay; conditions: SNB-75, 48 h, read-out: GI; in short: as §1
# [12] = tested on: RXF 393; assay: Growth inhibition of human RXF393 cells at 10 uM after 48 hrs by sulforhodamine B assay; conditions: RXF 393, 48 h, read-out: GI; in short: as §1
# [13] = tested on: HCT-15; assay: Growth inhibition of human HCT15 cells at 10 uM after 48 hrs by sulforhodamine B assay; conditions: HCT-15, 48 h, read-out: GI; in short: as §3
# [14] = tested on: A498; assay: Growth inhibition of human A498 cells at 10 uM after 48 hrs by sulforhodamine B assay; conditions: A498, 48 h, read-out: GI; in short: as §2
# [15] = tested on: T47D; assay: Growth inhibition of human T47D cells at 10 uM after 48 hrs by sulforhodamine B assay; conditions: read-out: GI; in short: as §1
# [16] = Growth inhibition of human HCC2998 cells at 10 uM after 48 hrs by sulforhodamine B assay; conditions: HCC 2998, 48 h, read-out: GI; in short: as §3
# [17] = tested on: CCRF-CEM; assay: Growth inhibition of human CCRF-CEM cells at 10 uM after 48 hrs by sulforhodamine B assay; conditions: read-out: GI; in short: as §2
# [18] = tested on: MDA-MB-468; assay: Growth inhibition of human MDA-MB-468 cells at 10 uM after 48 hrs by sulforhodamine B assay; conditions: MDA-MB-468, 48 h, read-out: GI; in short: as §1
# [19] = tested on: SW-620; assay: Growth inhibition of human SW620 cells at 10 uM after 48 hrs by sulforhodamine B assay; conditions: SW-620, 48 h, read-out: GI; in short: as §1
# [20] = tested on: SR; assay: Growth inhibition of human SR cells at 10 uM after 48 hrs by sulforhodamine B assay; conditions: read-out: GI; in short: as §1
# [21] = tested on: COLO 205; assay: Growth inhibition of human COLO205 cells at 10 uM after 48 hrs by sulforhodamine B assay; conditions: COLO 205, 48 h, read-out: GI; in short: as §2
# [22] = tested on: DU-145; assay: Growth inhibition of human DU145 cells at 10 uM after 48 hrs by sulforhodamine B assay; conditions: DU-145, 48 h, read-out: GI; in short: as §2
# [23] = tested on: NCI-H522; assay: Growth inhibition of human NCI-H522 cells at 10 uM after 48 hrs by sulforhodamine B assay; conditions: NCI-H522, 48 h, read-out: GI; in short: as §1
# [24] = tested on: SK-MEL-5; assay: Growth inhibition of human SK-MEL-5 cells at 10 uM after 48 hrs by sulforhodamine B assay; conditions: SK-MEL-5, 48 h, read-out: GI; in short: as §1
# [25] = tested on: BT-549; assay: Growth inhibition of human BT549 cells at 10 uM after 48 hrs by sulforhodamine B assay; conditions: BT-549, 48 h, read-out: GI; in short: as §2
# [26] = tested on: HT-29; assay: Growth inhibition of human HT-29 cells at 10 uM after 48 hrs by sulforhodamine B assay; conditions: HT-29, 48 h, read-out: GI; in short: as §3
SMILES,inhibition of growth at 10 µM [1] [%],inhibition of growth at 10 µM [2] [%],inhibition of growth at 10 µM [3] [%],inhibition of growth at 10 µM [4] [%],inhibition of growth at 10 µM [5] [%],inhibition of growth at 10 µM [6] [%],inhibition of growth at 10 µM [7] [%],inhibition of growth at 10 µM [8] [%],inhibition of growth at 10 µM [9] [%],inhibition of growth at 10 µM [10] [%],inhibition of growth at 10 µM [11] [%],inhibition of growth at 10 µM [12] [%],inhibition of growth at 10 µM [13] [%],inhibition of growth at 10 µM [14] [%],inhibition of growth at 10 µM [15] [%],inhibition of growth at 10 µM [16] [%],inhibition of growth at 10 µM [17] [%],inhibition of growth at 10 µM [18] [%],inhibition of growth at 10 µM [19] [%],inhibition of growth at 10 µM [20] [%],further results
COc1ccccc1NS(=O)(=O)c1ccc2nc(-c3ccccc3)c(-c3ccccc3)nc2c1,48.3,41.5,33.2,56.9,18.6,41,1.26,24.7,18.9,31.8,31.9,70.7,44.7,42.8,63.9,19.9,49.8,56.8,21.5,81.9,inhibition of growth at 10 µM [21]: 28.9%; inhibition of growth at 10 µM [22]: 18.9%; inhibition of growth at 10 µM [23]: 28.8%; inhibition of growth at 10 µM [24]: 61.4%; inhibition of growth at 10 µM [25]: 55.1%; inhibition of growth at 10 µM [26]: 63.9%
O=C(NS(=O)(=O)c1ccc2nc(-c3ccccc3)c(-c3ccccc3)nc2c1)c1ccccc1,28.5,16.5,17,44.9,12.8,27.5,2.54,3.89,15.2,22.9,34.7,39.1,44.9,42.2,57.5,15.3,41.3,40.2,17.4,71.1,inhibition of growth at 10 µM [21]: 19.5%; inhibition of growth at 10 µM [22]: 6.85%; inhibition of growth at 10 µM [23]: 23.5%; inhibition of growth at 10 µM [24]: 48.9%; inhibition of growth at 10 µM [25]: 7.67%; inhibition of growth at 10 µM [26]: 48.4%
O=S(=O)(Nc1cccc2ccccc12)c1ccc2nc(-c3ccccc3)c(-c3ccccc3)nc2c1,38.7,4.34,24,47.8,5.86,22.6,6.34,5.57,21.7,23,39.9,48.6,34.3,31.9,49.4,4.56,58.3,54.9,26.8,81.1,inhibition of growth at 10 µM [21]: 27.9%; inhibition of growth at 10 µM [22]: 10.9%; inhibition of growth at 10 µM [23]: 47.8%; inhibition of growth at 10 µM [24]: 48.6%; inhibition of growth at 10 µM [25]: 32.6%; inhibition of growth at 10 µM [26]: 82.5%
NC(=S)NNS(=O)(=O)c1ccc2nc(-c3ccccc3)c(-c3ccccc3)nc2c1,17.6,2.34,6.63,28.1,5.98,11.9,2.74,21.7,8.83,18.9,25.6,29.2,29.9,26.8,42.6,8.92,35.8,30.8,3.72,50,inhibition of growth at 10 µM [21]: 4.83%; inhibition of growth at 10 µM [22]: 2.73%; inhibition of growth at 10 µM [23]: 13.7%; inhibition of growth at 10 µM [24]: 39.1%; inhibition of growth at 10 µM [25]: 1.83%; inhibition of growth at 10 µM [26]: 30.8%
